# According to ChEMBL document CHEMBL1137366, “Novel Schiff base copper complexes of quinoline-2 carboxaldehyde as proteasome inhibitors in human prostate cancer cells” (J Med Chem, 2006):
# The source made the active and inactive calls. The calls are words filed in the database; no cut-off is given here.
# Assays:
# [1] = test system: LNCaP; assay: Cytotoxicity against human LnCaP cell line by MTT assay after 72 hrs; type: functional, cell-based
# In short: (§1)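 MTT growth-inhibition assay in prostate cancer cells. Cells were exposed to compounds for 72 h. IC50 was taken from the dose–response data.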
# [2] = test system: PC-3; assay: Cytotoxicity against human PC3 cell line by MTT assay after 72 hrs; type: functional, cell-based; settings: PC-3, 72 h; in short: as §1
# [3] = test system: LNCaP; assay: Induction of apoptosis in LnCaP cells measured by hydrogen peroxide assay; type: functional, cell-based; settings: Homo sapiens
# In short: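 LNCaP cells were treated for 24 h at 4, 7 and 10 µM. H2O2 was then measured with the Amplex Red hydrogen peroxide kit at time points from 1 to 6 h. Absorbance was normalized to control.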
# [4] = test system: LNCaP; assay: Induction of apoptosis in LnCaP cells assessed as PARP cleavage by Western blot analysis; type: functional, cell-based; settings: Homo sapiens
# [5] = test system: LNCaP; assay: Inhibition in LnCaP cell line growth by ELISA apoptosis assay upto 20 uM; type: functional, cell-based; settings: Homo sapiens
# In short: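 Apoptotic cell death in LNCaP cells measured by histone/DNA ELISA. Cells were treated for 72 h at 10 and 20 µM and compared with a control.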
# [6] = target: T1, Proteasome Macropain subunit MB1 (Homo sapiens, UniProt P28074); assay: Inhibition of chymotrypsin-like activity of proteasome in intact LnCaP cells; type: cell-based
# T1 sequence (P28074 whole entry): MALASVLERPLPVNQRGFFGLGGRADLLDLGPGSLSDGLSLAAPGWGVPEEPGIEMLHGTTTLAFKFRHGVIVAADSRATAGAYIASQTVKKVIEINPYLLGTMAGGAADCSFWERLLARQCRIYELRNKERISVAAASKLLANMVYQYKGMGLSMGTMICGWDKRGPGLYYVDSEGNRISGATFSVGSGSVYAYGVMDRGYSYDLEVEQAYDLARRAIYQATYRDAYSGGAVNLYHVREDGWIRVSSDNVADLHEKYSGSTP
# In short: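 Intact LNCaP cells were treated, then whole-cell extracts were assayed for proteasome chymotrypsin-like activity. CuCl2 alone served as control. IC50 values were derived.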
IC50 [6],Structure (SMILES),IC50 [1],IC50 [2],Activity [3],Activity [4],Activity [5]
,O=C(N/N=C/c1ccc2ccccc2n1)c1ccccc1O,20 µM,31 µM,,,
≥ 10 µM,NC(=S)N/N=C/c1ccc2ccccc2n1,16 µM,21 µM,inactive,Active,Dose-dependent effect
,O=C(N/N=C/c1ccc2ccccc2n1)c1ccccc1,20 µM,25 µM,,,
